Measured values from ChEMBL document CHEMBL3272018, “Synthesis of aziridinylallylaminophosphine oxides and sulfides as potential adjuvant cancer chemotherapeutic agents” (J Med Chem, 1976).
Activity calls are given as the source filed them. No cut-off for these calls is given here.

Assays:
W256 [1] = assay: Antitumor activity against cytoxan-resistant rat Walker 256 cells intramuscularly allografted in rat assessed as survival rate at 12 mg/kg, qd administered for 5 days; assay type: functional, organism-based; parameters: dose 12 mg/kg
Method in brief: (§1)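 Rats bearing Walker 256 carcinoma as a solid tumor; lines 1-8 use a cytoxan-resistant Walker 256 subline. Dosed once daily for 5 days. Treated (T) and untreated control (C) groups are compared, and the response is given as T/C percentage, reflecting increase in survival time. Host weight change is the average weight change of the test group minus that of the controls, in grams.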

W256 [2] = assay: Antitumor activity against cytoxan-resistant rat Walker 256 cells intramuscularly allografted in rat assessed as survival rate at 6 mg/kg, qd administered for 5 days; assay type: functional, organism-based; parameters: dose 6 mg/kg; method in brief: as §1
W256 [3] = assay: Antitumor activity against rat Walker 256 cells intramuscularly allografted in rat assessed as tumor growth inhibition; assay type: functional; conditions: W256, im
Method in brief: (§2)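 Dosed once daily for 5 days. Response is tumor progression in treated (T) versus untreated control (C) animals, expressed as T/C percentage. Host weight change is reported as the average net weight change of the test group minus that of the controls, in grams.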

Rattus norvegicus [4] = assay: Toxicity in rat allografted with rat Walker 256 cells intramuscularly assessed as change in body weight at 12 mg/kg, qd administered for 5 days; assay type: organism-based; parameters: dose 12 mg/kg, route intramuscular; conditions: in vivo, im, 120 h
Method in brief: (§3)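 Walker 256 carcinoma solid-tumour system in rats (parent line, or the line resistant to cytoxan). Dosing was one injection per day for 5 days. Toxicity was taken as the average net body-weight change of the treated group minus the average net weight change of the untreated tumour-bearing controls, in grams.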

Rattus norvegicus [5] = assay: Toxicity in rat allografted with cytoxan-resistant rat Walker 256 cells intramuscularly assessed as change in body weight at 6 mg/kg, qd administered for 5 days; assay type: organism-based; parameters: dose 6 mg/kg, route intramuscular; conditions: in vivo, im, 120 h; method in brief: as §3
L1210 [6] = assay: In vivo antitumor activity against mouse L1210 cells in prognostic scoring system assessed as survival rate at 3 mg/kg, qd administered for 15 days; assay type: functional, organism-based; parameters: dose 3 mg/kg
Method in brief: (§4)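 L1210 leukaemia in mice, run as an ascites tumour system. Injections were once daily for 9 or 15 days, or as a single dose. Response is the increase in survival time, given as T/C %, treated over untreated controls; a larger value means more activity. Weight change is the treated-group mean minus the control-group mean, in grams.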

W256 [7] = assay: Antitumor activity against cytoxan-resistant rat Walker 256 cells intramuscularly allografted in rat assessed as tumor growth inhibition at 6 mg/kg, qd administered for 5 days relative to control; assay type: functional; conditions: W256, im, 120 h, route intramuscular, read-out: TGI; method in brief: as §2
L1210 [8] = assay: In vivo antitumor activity against mouse L1210 cells in prognostic scoring system assessed as survival rate at 7 mg/kg, qd administered for 15 days; assay type: functional, organism-based; parameters: dose 7 mg/kg; method in brief: as §4
Rattus norvegicus [9] = assay: Toxicity in rat allografted with cytoxan-resistant rat Walker 256 cells intramuscularly assessed as change in body weight at 25 mg/kg, qd administered for 5 days; assay type: organism-based; parameters: dose 25 mg/kg, route intramuscular; conditions: in vivo, im, 120 h; method in brief: as §3
W256 [10] = assay: Antitumor activity against cytoxan-resistant rat Walker 256 cells intramuscularly allografted in rat assessed as survival rate at 3 mg/kg, qd administered for 5 days; assay type: functional, organism-based; parameters: dose 3 mg/kg; method in brief: as §1
W256 [11] = assay: Antitumor activity against cytoxan-resistant rat Walker 256 cells intramuscularly allografted in rat assessed as tumor growth inhibition at 25 mg/kg, qd administered for 5 days relative to control; assay type: functional; conditions: W256, im, 120 h, route intramuscular, read-out: TGI; method in brief: as §2
W256 [12] = assay: Antitumor activity against cytoxan-resistant rat Walker 256 cells intramuscularly allografted in rat assessed as tumor growth inhibition at 12 mg/kg, qd administered for 5 days relative to control; assay type: functional; conditions: W256, im, 120 h, route intramuscular, read-out: TGI; method in brief: as §2
W256 [13] = assay: Antitumor activity against cytoxan-resistant rat Walker 256 cells intramuscularly allografted in rat assessed as tumor growth inhibition at 3 mg/kg, qd administered for 5 days relative to control; assay type: functional; conditions: W256, im, 120 h, route intramuscular, read-out: TGI; method in brief: as §2
L1210 [14] = assay: In vivo antitumor activity against mouse L1210 cells in prognostic scoring system assessed as survival rate at 5 mg/kg, qd administered for 15 days; assay type: functional, organism-based; parameters: dose 5 mg/kg; method in brief: as §4
[15] = Therapeutic index, ratio of LD50 for rat allografted with rat Walker 256 cells to ED10 for antitumor activity against rat Walker 256 cells intramuscularly allografted in rat; assay type: cell-based; conditions: read-out: TI
Method in brief: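 Therapeutic index is LD50/ED10 in the Walker 256 solid tumour system. ED10 is the dose giving a 10% tumour weight reduction, with values extrapolated from dose-response data.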

L1210 [16] = assay: In vivo antitumor activity against mouse L1210 cells in prognostic scoring system […] at 5 mg/kg, qd administered for 15 days relative to control; assay type: functional; conditions: L1210, 360 h, read-out: TGI
W256 [17] = assay: Antitumor activity against rat Walker 256 cells intramuscularly allografted in rat assessed as survival rate at 12 mg/kg, qd administered for 5 days; assay type: functional, organism-based; parameters: dose 12 mg/kg; method in brief: as §1
L1210 [18] = assay: In vivo antitumor activity against mouse L1210 cells in prognostic scoring system assessed as survival rate at 11 mg/kg, qd administered for 15 days; assay type: functional, organism-based; parameters: dose 11 mg/kg; method in brief: as §4
Rattus norvegicus [19] = assay: Toxicity in rat allografted with cytoxan-resistant rat Walker 256 cells intramuscularly assessed as change in body weight at 12 mg/kg, qd administered for 5 days; assay type: organism-based; parameters: dose 12 mg/kg, route intramuscular; conditions: in vivo, im, 120 h; method in brief: as §3
W256 [20] = assay: Antitumor activity against rat Walker 256 cells intramuscularly allografted in rat assessed as tumor growth inhibition at 12 mg/kg, qd administered for 5 days relative to control; assay type: functional; conditions: W256, im, 120 h, route intramuscular, read-out: TGI
Method in brief: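 Walker 256 carcinoma grown as a solid tumour in rats, with one injection daily for 5 days. Response is given as T/C %, the treated-group measure over the untreated-control tumour measure; a smaller value means more activity. Host toxicity is the mean net weight change of treated minus control animals, in grams.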

W256 [21] = assay: Antitumor activity against cytoxan-resistant rat Walker 256 cells intramuscularly allografted in rat assessed as survival rate at 25 mg/kg, qd administered for 5 days; assay type: functional, organism-based; parameters: dose 25 mg/kg; method in brief: as §1
[22] = Toxicity in rat allografted with rat Walker 256 cells intramuscularly; assay type: organism-based
Rattus norvegicus [23] = assay: Toxicity in rat allografted with cytoxan-resistant rat Walker 256 cells intramuscularly assessed as change in body weight at 3 mg/kg, qd administered for 5 days; assay type: organism-based; parameters: dose 3 mg/kg, route intramuscular; conditions: in vivo, im, 120 h; method in brief: as §3
Musca domestica [24] = assay: Toxicity in male house fly assessed as lowest dose required to cause complete sterility administered in sugar; assay type: organism-based; conditions: in vivo, po
Musca domestica [25] = assay: Toxicity in male house fly assessed as lowest dose required to cause complete sterility administered in food; assay type: organism-based; conditions: in vivo, po
Rattus norvegicus [26] = assay: Toxicity in rat allografted with rat Walker 256 cells intramuscularly assessed as change in body weight at 0.3 mg/kg, qd administered for 5 days; assay type: organism-based; parameters: dose 0.3 mg/kg, route intramuscular; conditions: in vivo, im, 120 h; method in brief: as §3
W256 [27] = assay: Antitumor activity against rat Walker 256 cells intramuscularly allografted in rat assessed as survival rate at 0.3 mg/kg, qd administered for 5 days; assay type: functional, organism-based; parameters: dose 0.3 mg/kg; method in brief: as §1
W256 [28] = assay: Antitumor activity against rat Walker 256 cells intramuscularly allografted in rat assessed as tumor growth at 0.3 mg/kg, qd administered for 5 days (reference value: 9.2 g); assay type: functional; conditions: route intramuscular; method in brief: as §2

## C=CCN(CC=C)P(=O)(N(CC=C)CC=C)N1CC1
W256 [1]
  Activity: Active
W256 [2]
  Activity: Active
W256 [3]
  ED10: 2.5 mg/kg
Rattus norvegicus [4]
  Activity: -1 g
Rattus norvegicus [5]
  Activity: -7 g
L1210 [6]
  Activity: Active
W256 [7]
  inhibition in vivo at 6 mg/kg: 70%
L1210 [8]
  Activity: Active
Rattus norvegicus [9]
  Activity: -28 g
W256 [10]
  Activity: Active
W256 [11]
  inhibition in vivo at 25 mg/kg: 52%
W256 [12]
  inhibition in vivo at 12 mg/kg: 66%
W256 [13]
  inhibition in vivo at 3 mg/kg: 84%
L1210 [14]
  Activity: Active
[15]
  selectivity ratio: 30
L1210 [16]
  inhibition in vivo at 5 mg/kg: 155%
W256 [17]
  Activity: Active
L1210 [18]
  Activity: Active
Rattus norvegicus [19]
  Activity: -4 g
W256 [20]
  inhibition in vivo at 12 mg/kg: 0%
W256 [21]
  Activity: Active
[22]
  LD50: 75 mg/kg
Rattus norvegicus [23]
  Activity: -1 g

## C=CCN(C1=CCCCC1)P(=O)(N1CC1)N1CC1
Musca domestica [24]
  Activity: 1%
Musca domestica [25]
  Activity: 1%

## C=CCN(CC=C)P(=S)(N1CC1)N1CC1
Musca domestica [24]
  Activity: 0.05%
Musca domestica [25]
  Activity: 0.05%
Rattus norvegicus [26]
  Activity: 0 g
W256 [27]
  Activity: Active
W256 [28]
  Activity: 9.5 g
[22]
  LD50: 2 mg/kg
